Measured values from ChEMBL document CHEMBL1667809, “Synthesis and in vitro antibacterial activity of 7-(3-alkoxyimino-5-amino/methylaminopiperidin-1-yl)fluoroquinolone derivatives” (Bioorg Med Chem Lett, 2011).
In brackets after ≈: the same amount, converted by molar mass.

Legend:
Staphylococcus aureus [1] = assay: Antibacterial activity against Staphylococcus aureus ATCC 25923 after 18 to 24 hrs by agar dilution method; type: functional
Outline: (§1)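 Agar dilution on Petri dishes, each inoculated with 10⁴ cfu of the strain and incubated at 35 °C for 18–24 h. MIC read as the lowest compound concentration giving no visible growth on the plate.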

Streptococcus pneumoniae = assay: Antibacterial activity against Streptococcus pneumoniae 1001 after 18 to 24 hrs by agar dilution method; type: functional; outline: as §1
Staphylococcus aureus [2] = assay: Ratio of compound MIC to LVFX MIC for methicillin-sensitive Staphylococcus aureus 10-04; type: functional
[3] = system: Staphylococcus epidermidis; assay: Antibacterial activity against methicillin-resistant Staphylococcus epidermidis 10-5 after 18 to 24 hrs by agar dilution method; type: functional
Outline: (§2)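 Agar dilution on Petri dishes, each inoculated with 10⁴ cfu. Plates incubated at 35 °C for 18–24 h. MIC taken as the lowest test-compound concentration giving no visible growth on the plate. Reference drugs gemifloxacin, ciprofloxacin and levofloxacin run alongside for comparison.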

Streptococcus pyogenes [4] = assay: Antibacterial activity against Streptococcus hemolyticus 1002 after 18 to 24 hrs by agar dilution method; type: functional; outline: as §1
[5] = system: Staphylococcus epidermidis; assay: Ratio of compound MIC to LVFX MIC for methicillin-resistant Staphylococcus epidermidis 10-5; type: functional
Streptococcus pyogenes [6] = assay: Ratio of compound MIC to GMFX MIC for Streptococcus hemolyticus 1002; type: functional
[7] = Cytotoxicity against african green monkey Vero cells after 24 hrs; type: cell-based; conditions: chlorocebus sabaeus
Outline: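 Vero cells exposed to graded compound concentrations for 24 h, then viability assessed; CC₅₀ derived from the viability data.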

[8] = system: Staphylococcus epidermidis; assay: Ratio of compound MIC to CPFX MIC for methicillin-resistant Staphylococcus epidermidis 10-5; type: functional
Staphylococcus aureus [9] = assay: Ratio of compound MIC to GMFX MIC for methicillin-sensitive Staphylococcus aureus 10-04; type: functional
[10] = system: Staphylococcus epidermidis; assay: Antibacterial activity against methicillin-sensitive Staphylococcus epidermidis 10-4 after 18 to 24 hrs by agar dilution method; type: functional; outline: as §1
Streptococcus pyogenes [11] = assay: Ratio of compound MIC to LVFX MIC for Streptococcus hemolyticus 1002; type: functional
Klebsiella pneumoniae = assay: Antibacterial activity against Klebsiella pneumoniae 10-1 after 18 to 24 hrs by agar dilution method; type: functional; outline: as §1
Staphylococcus aureus [12] = assay: Antibacterial activity against methicillin-resistant Staphylococcus aureus 10-05 after 18 to 24 hrs by agar dilution method; type: functional; outline: as §2
Staphylococcus aureus [13] = assay: Antibacterial activity against methicillin-sensitive Staphylococcus aureus 10-04 after 18 to 24 hrs by agar dilution method; type: functional; outline: as §1
[14] = system: Staphylococcus epidermidis; assay: Ratio of compound MIC to GMFX MIC for methicillin-resistant Staphylococcus epidermidis 10-5; type: functional
Escherichia coli [15] = assay: Antibacterial activity against Escherichia coli 10-02 after 18 to 24 hrs by agar dilution method; type: functional; outline: as §1
Streptococcus pyogenes [16] = assay: Ratio of compound MIC to CPFX MIC for Streptococcus hemolyticus 1002; type: functional
Pseudomonas aeruginosa [17] = assay: Antibacterial activity against Pseudomonas aeruginosa 10-1 after 18 to 24 hrs by agar dilution method; type: functional; outline: as §1
Staphylococcus aureus [18] = assay: Ratio of compound MIC to CPFX MIC for methicillin-sensitive Staphylococcus aureus 10-04; type: functional
Pseudomonas aeruginosa [19] = assay: Antibacterial activity against Pseudomonas aeruginosa ATCC 27853 after 18 to 24 hrs by agar dilution method; type: functional; outline: as §1
Escherichia coli [20] = assay: Antibacterial activity against Escherichia coli ATCC 25922 after 18 to 24 hrs by agar dilution method; type: functional; outline: as §1
Staphylococcus aureus [21] = assay: Ratio of compound MIC to LVFX MIC for methicillin-resistant Staphylococcus aureus 10-05; type: functional
Staphylococcus aureus [22] = assay: Ratio of compound MIC to CPFX MIC for methicillin-resistant Staphylococcus aureus 10-05; type: functional
Staphylococcus aureus [23] = assay: Ratio of compound MIC to GMFX MIC for methicillin-resistant Staphylococcus aureus 10-05; type: functional

Row | SMILES | MIC (Staphylococcus aureus [1]) [µg/mL] | MIC (Streptococcus pneumoniae) [µg/mL] | Ratio (Staphylococcus aureus [2]) | MIC [3] [µg/mL] | MIC (Streptococcus pyogenes [4]) [µg/mL] | Ratio [5] | CC50 at 24 h [7] [µM] | Ratio [8] | Ratio (Staphylococcus aureus [9]) | MIC [10] [µg/mL] | MIC (Klebsiella pneumoniae) [µg/mL] | MIC (Staphylococcus aureus [12]) [µg/mL] | MIC (Staphylococcus aureus [13]) [µg/mL] | Ratio [14] | MIC (Escherichia coli [15]) [µg/mL] | MIC (Pseudomonas aeruginosa [17]) [µg/mL] | Ratio (Staphylococcus aureus [18]) | MIC (Pseudomonas aeruginosa [19]) [µg/mL] | MIC (Escherichia coli [20]) [µg/mL] | also measured
1 | CO/N=C1\CC(N)CN(c2c(F)cc3c(=O)c(C(=O)O)cn(C4CC4)c3c2OC)C1 (centres undefined) | 0.25 (≈ 0.597 µM) | 0.25 (≈ 0.597 µM) | 4 | 4 (≈ 9.56 µM) | 4 (≈ 9.56 µM) | 2 | 885 | 4 | 4 | 2 (≈ 4.78 µM) | 64 (≈ 153 µM) | 4 (≈ 9.56 µM) | 0.5 (≈ 1.19 µM) | 2 | 0.25 (≈ 0.597 µM) | 4 (≈ 9.56 µM) | 4 | 4 (≈ 9.56 µM) | 0.25 (≈ 0.597 µM) | Ratio (Streptococcus pyogenes [6]): 2; Ratio (Streptococcus pyogenes [11]): 2; Ratio (Streptococcus pyogenes [16]): 2
2 | CCO/N=C1\CC(N)CN(c2c(F)cc3c(=O)c(C(=O)O)cn(C4CC4)c3c2OC)C1 (centres undefined) | 0.25 (≈ 0.578 µM) | 0.125 (≈ 0.289 µM) | 16 | 2 (≈ 4.62 µM) | 8 (≈ 18.5 µM) | 4 | 879 | 8 | 16 | 1 (≈ 2.31 µM) | 128 (≈ 296 µM) | 2 (≈ 4.62 µM) | 0.125 (≈ 0.289 µM) | 4 | 0.25 (≈ 0.578 µM) | > 128 | 16 | 8 (≈ 18.5 µM) | 0.25 (≈ 0.578 µM) | Ratio (Staphylococcus aureus [21]): 2; Ratio (Staphylococcus aureus [22]): 2; Ratio (Staphylococcus aureus [23]): 2
